“And” between values parts separate entries of the source, which are not always exact repeats. Equal values may be shown once. “Also recorded” adds a separate entry of the source. Read-outs that look alike come from different tables or passages of the source. Marks after values point to notes of the source that are not given here.
Legend:
[1] = tested on: P. falciparum 3D7 parasites (asexual stage, ring stage); type: cell-based, Plasmodium falciparum; conditions: for Antimalarial activity, ranking among the three compounds tested: 2.5-20 μM, 24-72 h, microscopy
Procedure, shortened: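 Sorbitol-synchronized P. falciparum 3D7 in human erythrocytes (37 °C, 5% O2/5% CO2/90% N2) was treated at ring stage (8–10 h post-invasion, 4–6% parasitemia) with 2.5, 5, 10 or 20 μM test compound, or left untreated. Aliquots were taken at 24, 48 and 72 h for Giemsa-stained thin smears. Percent parasitemia and stage (rings, trophozoites, schizonts) were scored by light microscopy.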

[2] = tested on: P. falciparum gametocytes; type: cell-based, Plasmodium falciparum; conditions: 48 h
Procedure, shortened: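 Gametocytes came from P. falciparum cultured continuously for 6–8 weeks at >10% parasitemia, with weekly sorbitol synchronization, in human erythrocytes at 37 °C under 5% O2/5% CO2/90% N2. Gametocyte cultures were exposed to test compound at 10 or 20 μM for 48 h alongside untreated controls. Giemsa-stained smears of culture pellets were then examined by light microscopy for gametocyte morphology.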

[3] = tested on: human metastatic melanoma UACC 903 cells; conditions: read-out: IC50, UACC 903 cells; MTS assay, ± SEM; ref Robertson et al. (2014); cited from earlier work
[4] = tested on: human normal skin fibroblast FF 2441 cells; conditions: read-out: IC50, FF 2441 cells; MTS assay, ± SEM; ref Robertson et al. (2014); cited from earlier work
P. falciparum 3D7 = assay: Antimalarial activity by SYBR Green assay; type: cell-based, Plasmodium falciparum; conditions: for IC50: mean of three independent experiments ± SEM; for Antimalarial activity: summary of IC50 results
[5] = 2.5 μM, 48 h, treated at ring stage
[6] = 2.5 μM, 72 h, treated at ring stage
[7] = 5 μM, 24 h, treated at ring stage
[8] = 5 μM, 48 h, treated at ring stage
[9] = 5 μM, 72 h, NVP = no viable parasites
[10] = 10 μM, 24 h, treated at ring stage
[11] = 10 μM, 72 h, NVP = no viable parasites
[12] = 20 μM, 24 h, NVP = no viable parasites
[13] = 20 μM, 48 h, ring-stage (R) parasites, NVP = no viable parasites
[14] = 20 μM, 72 h, NVP = no viable parasites
[15] = up to 20 μM, 48 h, ring stage treated
[16] = 10 μM, 48 h, ring-stage (R) parasites

Row | Compound | Percent parasitemia and parasite growth stage [1, 5] | Percent parasitemia and parasite growth stage [1, 6] | Percent parasitemia and parasite growth stage [1, 7] | Percent parasitemia and parasite growth stage [1, 8] | Percent parasitemia and parasite growth stage [1, 9] | Percent parasitemia and parasite growth stage [1, 10] | Percent parasitemia and parasite growth stage [1, 11] | Percent parasitemia and parasite growth stage [1, 12] | Percent parasitemia and parasite growth stage [1, 13] | Percent parasitemia and parasite growth stage [1, 14] | Antimalarial activity, ranking among the three compounds tested [1] | IC50 [3] [µM] | IC50 [4] [µM] | IC50 (P. falciparum 3D7; read-out: IC50, 3D7, 72 h) | Inhibition of parasite growth (P. falciparum 3D7; [15]) | Percent parasitemia and parasite growth stage [1, 16] | Antimalarial activity (P. falciparum 3D7) | Inhibition of parasite growth (P. falciparum 3D7; 20 μM, 72 h) | further results
1 | CC(C)c1ccc2c(c1)CC[C@H]1[C@](C)(CN)CCC[C@]21C [compound 1, dehydroabietylamine] | 10.3 ± 1.3 (R) % | 9.1 ± 0.5 (T) ^b % | 5.5 ± 0.3 (T) % | 6.1 ± 1.5 (T, S, R) % | NVP | 3.3 ± 0.3 (T) % | NVP | NVP^c | NVP | NVP | most active | 1.4 ± 0.24 | 8.9 ± 0.68 | 1.8 ± 0.22 µM | efficiently inhibited parasite growth in a dose dependent manner | – | – | – | Parasites developed into trophozoites ([1]; 10 μM, 24 h treatment): ~ 60%; Remaining trophozoites still at the trophozoite and schizont stages, unhealthy ([1]; 10 μM, 48 h): ~ 73%; Percent parasitemia and parasite growth stage ([1]; 10 μM, 48 h, ring-stage (R) parasites, listed as Dehydroabietylamine): 2.5 ± 0.2%; Percent parasitemia and parasite growth stage ([1]; 10 μM, 48 h, ring-stage (R) parasites, listed as dehydroabietylamine): ~ 2.5%; Trophozoites matured into healthy schizonts ([1]; 10 μM, by 48 h): ~ 27%; Effect on parasite development ([1]; 20 μM, 24 h): completely inhibited parasite development into trophozoites; Gametocidal effect ([2]; 10 μM): gametocytes shrunk and condensed into non-viable, rounded condensed bodies; Gametocidal effect ([2]; 20 μM): completely lysed gametocytes
2 | CC(C)C1=CC2=CC[C@H]3[C@](C)(CN)CCC[C@]3(C)[C@H]2CC1 [4d, abietylamine] | 20.4 ± 1.3 (R) % | 10.0 ± 0.5 (T) % | 6.0 ± 0.4 (T) % | 16.1 ± 1.5 (R) % | 9.0 ± 0.4 (T) ^b % | 4.3 ± 0.4 (T) % | 8.3 ± 0.1 (T) ^b % | 3.7 ± 0.3 (T) % | – | NVP ^b | moderately active | 2.1 ± 0.25 | 8.3 ± 0.41 | 8.2 ± 0.48 µM | – | 10.1 ± 0.6% | – | – | Inhibition of parasite growth ([1]; 2.5 μM, by 72 h): about 50%; Parasites developed into trophozoites ([1]; 20 μM, 24 h period): ~ 60%; Percent parasitemia and parasite growth stage ([1]; 20 μM, 48 h, ring-stage (R) parasites, NVP = no viable parasites, listed as Abietylamine): 2.4 ± 0.5%; Percent parasitemia and parasite growth stage ([1]; 20 μM, 48 h, ring-stage (R) parasites, NVP = no viable parasites, listed as abietylamine): ~ 2.4%; Parasites at the trophozoite and schizont stages ([1]; 20 μM, 48 h, share of those that developed into trophozoites): ~ 45%; Effect on parasites ([1]; 20 μM, by 72 h): completely killed the parasites
3 | CC(C)c1ccc2c(c1)CCC1C(C)(CNC(=O)c3ccccc3)CCCC21C (stereo not drawn) [2d, N-dehydroabietylbenzamide] | – | – | – | – | – | – | – | – | – | – | – | > 100 | > 100 | 0.36 ± 0.13 µM | – | – | good to excellent antimalarial activity; also recorded: most potent antimalarial activity | – | –
4 | CC(C)c1ccc2c(c1)CC[C@H]1[C@](C)(CNC(c3ccccc3)(c3ccccc3)c3ccccc3)CCC[C@]21C [2f] | – | – | – | – | – | – | – | – | – | – | – | > 100 | > 100 | ~90.6 µM and 90.6 µM | – | – | – | not inhibitory | –
5 | CC(C)C1=CC2=CC[C@@H]3[C@](C)(CCC[C@@]3(C)C(=O)O)[C@H]2CC1 [compound 3, abietic acid] | 21.6 ± 1.0 (R) % | 20.6 ± 1.2 (T) % | 6.0 ± 0.3 (T) % | 22.0 ± 1.3 (R) % | 20.6 ± 0.4 (T) % | 5.7 ± 0.3 (T) % | 20.0 ± 0.2 (T) % | 5.9 ± 0.4 (T) % | 20.6 ± 0.9 (R) % | 15.1 ± 0.3 (T) % | negligibly active | > 100 | > 100 | – | negligible activity | 22.3 ± 0.6 (R) % | – | – | Effect on parasite growth ([1]; 20 μM, second life cycle): noticeably inhibit parasite growth; Effect on parasite growth ([1]; 2.5, 5, and 10 μM, 72 h culturing period): no effect on parasite growth; Gametocidal effect ([2]; 10 and 20 μM): no activity; also recorded: no effect on gametocytes; IC50 (P. falciparum 3D7; Plasmodium falciparum, 3D7, 72 h, read-out: IC50, 3D7, 72 h): ~82 µM
6 | CCC(=O)NCC1(C)CCCC2(C)c3ccc(C(C)C)cc3CCC12 (stereo not drawn) [2c, N-dehydroabietylpropionamide] | – | – | – | – | – | – | – | – | – | – | – | 89.4 ± 3.3 | > 100 | 13.3 ± 0.44 µM | – | – | good to excellent antimalarial activity | complete inhibition | –
